# Measured values reported in ChEMBL document CHEMBL1133552, “Synthesis and evaluation of pharmacological and pharmacokinetic properties of 11H-[1,2,4]triazolo[4,5-c][2,3]benzodiazepin-3(2H)-ones” (J Med Chem, 2000).
# How the values were obtained:
# [1] = Evaluated for anticonvulsant property in DBA/2 mice against Locomotion assessed by Rotarod test (ip administration); format: functional, Mus musculus
# Summary of the method: (§1)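 Rotarod (3-cm diameter, 8 rpm): trained mice in groups of 10 tested 30 min after ip dosing; failure to stay on for 2 min = impairment. TD50 by Litchfield-Wilcoxon, at least 32 animals per value.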
# [2] = Relative Lipophilicity measured by reversed-phase high performance thin-layer chromatography (RP-HPTLC); format: physicochemical
# Summary of the method: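 Reversed-phase TLC; plates dried 105 °C, 1 h; mobile phase acetone/water 2:1 (v/v); 1 µL of 3 mg/mL CHCl3 solution spotted; five runs with varied placement; mean Rf converted via Rm = log[(1/Rf) - 1].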
# [3] = Therapeutic index is the ratio between TD50 and ED50 (from the clonic phase of the audiogenic seizures); ND means not detectable
# Summary of the method: (§2)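 Therapeutic index = TD50 (rotarod, ip) divided by ED50 for clonic phase of audiogenic seizures in DBA/2 mice; both by Litchfield-Wilcoxon, at least 32 animals each.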
# [4] = Evaluated for anticonvulsant property in DBA/2 mice against Locomotion assessed by Rotarod test (ip administration); value ranges from 34-77.8; format: functional, Mus musculus; summary of the method: as §1
# [5] = Evaluated for anticonvulsant property in DBA/2 mice against Audiogenic seizures during clonic phase (ip administration); value ranges from 26.0-44.2; format: functional; details: Mus musculus
# Summary of the method: (§3)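 DBA/2 mice, genetically sound-susceptible (8-12 g, 22-25 days old, either sex), groups of 10; drug ip in 50% DMSO/50% saline (0.1 mL/10 g), auditory stimulation 30 min later; latency and incidence of clonic and tonic phases scored; ED50 via Litchfield-Wilcoxon, at least 32 animals per value.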
# [6] = Evaluated for anticonvulsant property in DBA/2 mice against Locomotion assessed by Rotarod test (ip administration); value ranges from 87.3-231; format: functional, Mus musculus; summary of the method: as §1
# Mus musculus = assay: Anticonvulsant activity was determined when tested at 15 min from intraperitoneal administration; format: functional; details: ip, 0.25 h
# [7] = Evaluated for anticonvulsant property in DBA/2 mice against Audiogenic seizures during tonic phase (ip administration); ranges from [32.5-57.4]; format: functional; details: Mus musculus; summary of the method: as §3
# [8] = Evaluated for anticonvulsant property in DBA/2 mice against Audiogenic seizures during clonic phase (ip administration); ranges from [39.2-81.1]; format: functional; details: Mus musculus; summary of the method: as §3
# [9] = Evaluated for anticonvulsant property in DBA/2 mice against Audiogenic seizures during clonic phase (ip administration); value ranges from 46.0-132; format: functional; details: Mus musculus; summary of the method: as §3
# [10] = Evaluated for anticonvulsant property in DBA/2 mice against Audiogenic seizures during tonic phase (ip administration); value ranges from 41.5-78.8; format: functional; details: Mus musculus; summary of the method: as §3
# [11] = Evaluated for anticonvulsant property in Swiss mice against PTZ induced seizures; value ranges from 43.8-79.1; format: functional; details: Mus musculus
# Summary of the method: (§4)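 Male Swiss mice given drug ip (50% DMSO/50% saline) 45 min before sc PTZ at CD97 (85 mg/kg); watched 30 min; protection = no clonic spasm lasting at least 5 s; ED50 by Litchfield-Wilcoxon.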
# [12] = Evaluated for anticonvulsant property in DBA/2 mice against Audiogenic seizures during tonic phase (ip administration); value ranges from 8.04-21.3; format: functional; details: Mus musculus; summary of the method: as §3
# [13] = Evaluated for anticonvulsant property in DBA/2 mice against Locomotion assessed by Rotarod test (ip administration); value ranges from 59.4-99.3; format: functional, Mus musculus; summary of the method: as §1
# [14] = Evaluated for anticonvulsant property in DBA/2 mice against Audiogenic seizures during clonic phase (ip administration); value ranges from 10.5-38.2; format: functional; details: Mus musculus; summary of the method: as §3
# [15] = Evaluated for anticonvulsant property in Swiss mice against MES induced seizures; value ranges from 26.8-45.8; format: functional; details: Mus musculus
# [16] = Therapeutic index is the ratio between TD50 and ED50 (from the clonic phase of the audiogenic seizures); details: read-out: TI; summary of the method: as §2
# [17] = Evaluated for anticonvulsant property in Swiss mice against MES induced seizures; value ranges from 62.4 - 92.1; format: functional; details: Mus musculus
# [18] = Evaluated for anticonvulsant property in DBA/2 mice against Audiogenic seizures during clonic phase (ip administration); value ranges from 60.3-91.0; format: functional; details: Mus musculus; summary of the method: as §3
# [19] = Evaluated for anticonvulsant property in Swiss mice against PTZ induced seizures; value ranges from 72.2 - 114; format: functional; details: Mus musculus; summary of the method: as §4
# [20] = Evaluated for anticonvulsant property in DBA/2 mice against Audiogenic seizures during tonic phase (ip administration); value ranges from 41.3-82.3; format: functional; details: Mus musculus; summary of the method: as §3
# [21] = Evaluated for anticonvulsant property in DBA/2 mice against AMPA induced seizures during clonic phase; value ranges from 13.8-37.2; format: functional; details: Mus musculus
# [22] = Evaluated for anticonvulsant property in DBA/2 mice against audiogenic Seizures after pretreatment with Aniracetam during tonic phase, *p<0.01; value ranges from 12.7-45.5; format: functional; details: Mus musculus
# [23] = Evaluated for anticonvulsant property in DBA/2 mice against Locomotion assessed by Rotarod test (ip administration); value ranges from 46.2-99.8; format: functional, Mus musculus; summary of the method: as §1
# [24] = Evaluated for anticonvulsant property in Swiss mice against PTZ induced seizures; value ranges from 41.5-78.8; format: functional; details: Mus musculus; summary of the method: as §4
# [25] = Evaluated for anticonvulsant property in Swiss mice against MES induced seizures; ranges from [18.6-51.0]; format: functional; details: Mus musculus
# [26] = Evaluated for anticonvulsant property in DBA/2 mice against AMPA induced seizures during tonic phase; value ranges from 11.4-28.7; format: functional; details: Mus musculus
# [27] = Evaluated for anticonvulsant property in DBA/2 mice against Audiogenic seizures during tonic phase (ip administration); value ranges from 8.67-11.93; format: functional; details: Mus musculus; summary of the method: as §3
# [28] = Evaluated for anticonvulsant property in DBA/2 mice against Audiogenic seizures during clonic phase (ip administration); value ranges from 11.8-22.0; format: functional; details: Mus musculus; summary of the method: as §3
# [29] = Evaluated for anticonvulsant property in DBA/2 mice against audiogenic Seizures after pretreatment with Aniracetam during clonic phase, *p<0.01; value ranges from 20.5-71.9; format: functional; details: Mus musculus
# [30] = Evaluated for anticonvulsant property in DBA/2 mice against Audiogenic seizures during tonic phase (ip administration); value ranges from 15.4-49.4; details: Mus musculus
# [31] = Evaluated for anticonvulsant property in DBA/2 mice against Audiogenic seizures during clonic phase (ip administration); value ranges from 32.5-61.2; details: Mus musculus
# [32] = Evaluated for anticonvulsant property in Swiss mice against MES induced seizures; ranges from [45.6-80.3]; format: functional; details: Mus musculus
# [33] = Evaluated for anticonvulsant property in DBA/2 mice against Locomotion assessed by Rotarod test (ip administration); value ranges from 73.8-206; format: functional, Mus musculus; summary of the method: as §1
# [34] = Evaluated for anticonvulsant property in Swiss mice against PTZ induced seizures; value ranges from 51.8-113; format: functional; details: Mus musculus; summary of the method: as §4
# [35] = Evaluated for anticonvulsant property in DBA/2 mice against Audiogenic seizures during tonic phase (ip administration); value ranges from 14.3-31.9; format: functional; details: Mus musculus; summary of the method: as §3
# [36] = Evaluated for anticonvulsant property in Swiss mice against PTZ induced seizures; value ranges from 45.6-80.3; format: functional; details: Mus musculus; summary of the method: as §4
# [37] = Evaluated for anticonvulsant property in DBA/2 mice against audiogenic Seizures after pretreatment with Aniracetam during clonic phase; value ranges from 28.3-91.5; format: functional; details: Mus musculus
# [38] = Evaluated for anticonvulsant property in Swiss mice against MES induced seizures; value ranges from 33.5-56.0; format: functional; details: Mus musculus
# [39] = Evaluated for anticonvulsant property in DBA/2 mice against AMPA induced seizures during tonic phase; value ranges from 20.6-50.3; format: functional; details: Mus musculus
# [40] = Evaluated for anticonvulsant property in DBA/2 mice against Locomotion assessed by Rotarod test (ip administration); value ranges from 65.1-126; format: functional, Mus musculus; summary of the method: as §1
# [41] = Evaluated for anticonvulsant property in DBA/2 mice against AMPA induced seizures during clonic phase; value ranges from 27.5-64.3; format: functional; details: Mus musculus
# [42] = Evaluated for anticonvulsant property in DBA/2 mice against Audiogenic seizures during clonic phase (ip administration); value ranges from 16.3-[…]; format: functional; details: Mus musculus; summary of the method: as §3
# [43] = Evaluated for anticonvulsant property in DBA/2 mice against audiogenic Seizures after pretreatment with Aniracetam during tonic phase, *p<0.01; value ranges from 23.5-62.7; format: functional; details: Mus musculus
smiles,measurement,setting,value
COc1cc2c(cc1OC)C(c1ccc([N+](=O)[O-])cc1)=NNC(=O)C2,TD50,[1],>150 µM/kg
same,Rm,[2],-0.145
same,TI,[3],Not detectable
COc1cc2c(cc1OC)C(c1cccc([N+](=O)[O-])c1)=NNC(=O)C2,TD50,[1],>150 µM/kg
same,Rm,[2],-0.181
same,TI,[3],Not detectable
COc1cc2c(cc1OC)C(c1cccc(N)c1)=NNC(=O)C2,Rm,[2],-0.619
same,TD50,[4],51.5 µM/kg
COc1cc2c(cc1OC)C(c1ccccc1)=NNC(=O)C2,Rm,[2],-0.28
same,ED50,[5],33.9 µmol/kg
same,TD50,[6],142 µM/kg
COc1cc2c(cc1OC)C(c1ccc(N)cc1)=NNC(=O)C2,TD50,[1],56.8 µM/kg
same,Rm,[2],-0.647
same,ED50,Mus musculus,> 50 µmol/kg
COc1cc2c(cc1OC)C(c1cccc([N+](=O)[O-])c1)=Nn1c(O)nnc1C2,TD50,[1],>150 µM/kg
same,Rm,[2],-0.402
same,ED50,[7],43.2 µmol/kg
same,ED50,[8],56.4 µmol/kg
COc1cc2c(cc1OC)C(c1ccc(F)cc1)=NNC(=O)C2,TD50,[1],>150 µM/kg
same,Rm,[2],-0.28
same,ED50,[9],78 µmol/kg
same,ED50,[10],57.2 µmol/kg
COc1cc2c(cc1OC)C(c1cccc(N)c1)=Nn1c(O)nnc1C2,Rm,[2],-0.74
same,ED50,[11],58.9 µmol/kg
same,ED50,[12],13.1 µmol/kg
same,TD50,[13],76.8 µM/kg
same,ED50,[14],20.1 µmol/kg
same,ED50,[15],35.1 µmol/kg
same,selectivity ratio,[16],3.8
COc1cc2c(cc1OC)C(c1ccc([N+](=O)[O-])cc1)=Nn1c(O)nnc1C2,TD50,[1],>150 µM/kg
same,Rm,[2],-0.368
same,ED50,[17],75.8 µmol/kg
same,ED50,[18],74.1 µmol/kg
same,ED50,[19],90.7 µmol/kg
same,ED50,[20],58.3 µmol/kg
COc1cc2c(cc1OC)C(c1ccc(N)cc1)=Nn1c(O)nnc1C2,Rm,[2],-0.837
same,ED50,[21],22.1 µmol/kg
same,ED50,[22],24.1 µmol/kg
same,TD50,[23],65.8 µM/kg
same,ED50,Mus musculus,27.8 µmol/kg
same,ED50,[24],57.2 µmol/kg
same,ED50,[25],30.8 µmol/kg
same,ED50,[26],18.1 µmol/kg
same,ED50,[27],10.2 µmol/kg
same,ED50,[28],16.1 µmol/kg
same,selectivity ratio,[16],4
same,ED50,[29],38.4 µmol/kg
COc1cc2c(cc1OC)C(c1ccccc1)=Nn1c(O)nnc1C2,Rm,[2],-0.508
same,ED50,[30],27.5 µmol/kg
same,ED50,[31],44.6 µmol/kg
same,ED50,[32],60.5 µmol/kg
same,TD50,[33],123 µM/kg
same,ED50,[34],76.5 µmol/kg
same,selectivity ratio,[16],2.8
COc1cc2c(cc1OC)C(c1ccc(F)cc1)=Nn1c(O)nnc1C2,Rm,[2],-0.402
same,ED50,[35],21.8 µmol/kg
same,ED50,[36],60.5 µmol/kg
same,ED50,[37],50.9 µmol/kg
same,ED50,[38],43.4 µmol/kg
same,ED50,[39],32.2 µmol/kg
same,TD50,[40],90.6 µM/kg
same,ED50,[41],42.1 µmol/kg
same,ED50,[42],32.1 µmol/kg
same,ED50,[43],38.4 µmol/kg
same,selectivity ratio,[16],2.8
CC1=NN=C(c2ccc(N)cc2)c2cc3c(cc2C1)OCO3 [GYKI-52466],Rm,[2],-0.368
